This note sets out measurements from ChEMBL document CHEMBL4024768, “Discovery and Optimization of Thiazolidinyl and Pyrrolidinyl Derivatives as Inhaled PDE4 Inhibitors for Respiratory Diseases” (J Med Chem, 2017).

Broadly, the IC50 is the concentration needed to halve the response being measured. By Papp B→A is commonly meant the apparent permeability from the basolateral to the apical side of a cell layer. In general, Papp A→B refers to how fast a substance crosses the layer from the apical side.

The nature of data set [1]: Inhibition of PDE4 in human U937 cell lysates assessed as residual cAMP after 2.5 mins by LANCE assay.
Data set [2] is described as follows: Inhibition of PDE4 in human PBMC assessed as reduction in LPS-induced TNFalpha release after 18 hrs by quantitative ELISA. In general terms: ELISA stands for enzyme-linked immunosorbent assay.
The nature of data set [3]: Intrinsic clearance in human liver microsomes at 1 uM measured after 60 mins in presence NADPH by LC-MS/MS analysis. Particulars: read-out: CLH. It is filed as ADME, microsome. The procedure, abridged:
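Compound at 1 μM with human liver microsomes (0.8 mg protein/mL) in Dulbecco's buffer pH 7.4, 1 mM NADPH, 37 °C, in duplicate. Sampled at 0, 5, 10, 20, 30 and 60 min, quenched with ice-cold acetonitrile, and unchanged compound measured by LC−MS/MS. No-NADPH controls; midazolam (1 μM) as phase I control.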
For orientation: Liver microsomes are a subcellular fraction often used to study metabolism.

The nature of data set [4]: Metabolic stability in human lung S9 fraction assessed as compound remaining at 1 uM measured after 60 mins in presence of NADPH by LC-MS/MS analysis. Format: ADME. Particulars: read-out: Stability.
Data set [5] is described as follows: Apparent permeability across basolateral to apical side in human Caco2 cells at 10 uM after 2 hrs by LC-MS/MS analysis. It is filed as ADME, cell-based. The settings on record: Caco-2. Background: Caco-2 cells form a polarised layer with tight junctions and transporters.
Data set [6] is described as follows: Intrinsic clearance in human hepatocytes assessed per million cells at 1 uM measured after 90 mins by LC-MS/MS analysis. Format: ADME, cell-based, Hepatocyte. Particulars: read-out: CLH. The procedure, abridged: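 Compound at 1 μM with hepatocytes (1 million cells/mL) in Leibovitz L-15 at 37 °C, in duplicate. Sampled at 0, 10, 20, 30, 60 and 90 min, quenched with ice-cold acetonitrile, centrifuged, and unchanged compound measured by LC−MS/MS. Included 7-ethoxycoumarin and 7-hydroxycoumarin activity controls and cell-free medium controls.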

A short description of data set [7]: Apparent permeability across apical to basolateral side in human Caco2 cells at 10 uM after 2 hrs by LC-MS/MS analysis. It is filed as ADME, cell-based. Particulars: Caco-2.
A short description of data set [8]: Metabolic stability in human plasma assessed as compound remaining at 1 uM measured after 60 mins in presence of NADPH by LC-MS/MS analysis. Format: ADME, cell-free. Particulars: read-out: Stability.
Data set [9] is described as follows: Protein binding in human plasma at 5 uM after 5 hrs by LC-MS/MS analysis. Format: ADME, cell-free. Particulars: read-out: PPB (converted).

Some results are limits rather than exact numbers.

Consider `O=C(O[C@@H](Cc1c(Cl)c[n+]([O-])cc1Cl)c1ccc(OC(F)F)c(OCC2CC2)c1)c1ccccc1`, for which the IC50 in [1] was found to be 0.072 nM.
Consider `O=C(O[C@@H](Cc1c(Cl)c[n+]([O-])cc1Cl)c1ccc(OC(F)F)c(OCC2CC2)c1)c1ccccc1S(=O)(=O)c1ccccc1`, for which the IC50 in data set [1] is 0.323 nM.
As to `CN(C)C(=O)c1cccc(S(=O)(=O)N2CSC[C@H]2C(=O)O[C@@H](Cc2c(Cl)c[n+]([O-])cc2Cl)c2ccc(OC(F)F)c(OCC3CC3)c2)c1`, the IC50 in data set [2] amounted to 0.035 nM; in [1] it was 0.055 nM. In addition, the microsomal CLint at 1 µM in data set [3] amounted to 268 µL/min/mg. The remaining at 1 h, 1 µM in data set [4] worked out at 52.1%; in data set [8], 94%. The Papp B→A at 2 h, 10 µM in [5] is 4.46 ×10⁻⁶ cm/s. Further, the hepatocyte CLint at 1 µM in data set [6] turned out to be 25.9 µL/min/1e6 cells. For the same molecule, in data set [7], the Papp A→B at 2 h, 10 µM amounted to 2.8 ×10⁻⁶ cm/s. Further, the fraction unbound at 5 h, 5 µM in [9] is 0.0017.
Take `CN(C)C(=O)c1cccc(S(=O)(=O)N2CCS[C@@H]2C(=O)O[C@H](Cc2c(Cl)c[n+]([O-])cc2Cl)c2ccc(OC(F)F)c(OCC3CC3)c2)c1`: the IC50 in data set [1] turned out to be 6.4 nM.
In the case of `CN(C)C(=O)c1cccc(C(=O)N2CCS[C@H]2C(=O)O[C@@H](Cc2c(Cl)c[n+]([O-])cc2Cl)c2ccc(OC(F)F)c(OCC3CC3)c2)c1`, in data set [2], the IC50 turned out to be 0.57 nM.
For the molecule `O=C(c1ccccc1)c1ccsc1C(=O)O[C@@H](Cc1c(Cl)c[n+]([O-])cc1Cl)c1ccc(OC(F)F)c(OCC2CC2)c1`, in data set [1], the IC50 came to 0.32 nM.
Turning to `Cn1cnc(S(=O)(=O)N2CCS[C@H]2C(=O)O[C@@H](Cc2c(Cl)c[n+]([O-])cc2Cl)c2ccc(OC(F)F)c(OCC3CC3)c2)c1`, the IC50 in data set [2] came out at 0.028 nM; in data set [1] it was 0.02 nM. Besides, the microsomal CLint at 1 µM in [3] is 281 µL/min/mg. Also, the remaining at 1 h, 1 µM was 77.7% in [4] and 101% in data set [8]. Further, the Papp B→A at 2 h, 10 µM in data set [5] was found to be 3.95 ×10⁻⁶ cm/s. The hepatocyte CLint at 1 µM in [6] came to 66.9 µL/min/1e6 cells. The Papp A→B at 2 h, 10 µM in data set [7] was 0.22 ×10⁻⁶ cm/s. In data set [9], the fraction unbound at 5 h, 5 µM was 0.015.
For the molecule `O=C(O[C@@H](Cc1c(Cl)c[n+]([O-])cc1Cl)c1ccc(OC(F)F)c(OCC2CC2)c1)[C@H]1CCCN1S(=O)(=O)c1ccccc1`, the IC50 in data set [2] was determined as 0.34 nM; in data set [1], 0.06 nM.
For the molecule `CN(C)C(=O)c1cccc(S(=O)(=O)N2CCS[C@H]2C(=O)O[C@H](Cc2c(Cl)c[n+]([O-])cc2Cl)c2ccc(OC(F)F)c(OCC3CC3)c2)c1`, the IC50 in data set [1] was determined as 3.01 nM.
For `CN(C)C(=O)c1cccc(S(=O)(=O)N2CCS[C@H]2C(=O)O)c1`, the IC50 in data set [2] is above 1000 nM.
On to `CN(C)C(=O)c1cccc(S(=O)(=O)N2CCS[C@@H]2C(=O)O[C@@H](Cc2c(Cl)c[n+]([O-])cc2Cl)c2ccc(OC(F)F)c(OCC3CC3)c2)c1`, for which the concentration for half-maximal inhibition (IC50) in [2] and in data set [1] was 0.047 nM each time.
As to `O=C(O[C@@H](Cc1c(Cl)c[n+]([O-])cc1Cl)c1ccc(OC(F)F)c(OCC2CC2)c1)c1cccn1S(=O)(=O)c1ccccc1`, the IC50 in [1] came to 0.825 nM.
Take `O=C(O[C@@H](Cc1c(Cl)c[n+]([O-])cc1Cl)c1ccc(OC(F)F)c(OCC2CC2)c1)[C@@H]1SCCN1S(=O)(=O)c1cccnc1` (relative stereo): the results for the IC50 in data set [2] and in data set [1] were 0.07 nM and 0.061 nM, respectively.
In the same order, the values of `COCCS(=O)(=O)N1CCS[C@H]1C(=O)O[C@@H](Cc1c(Cl)c[n+]([O-])cc1Cl)c1ccc(OC(F)F)c(OCC2CC2)c1` (relative stereo) are 0.078 nM and 0.043 nM.
Turning to `COc1ccc(S(=O)(=O)N2CCC[C@H]2C(=O)O[C@@H](Cc2c(Cl)c[n+]([O-])cc2Cl)c2ccc(OC(F)F)c(OCC3CC3)c2)cc1C(=O)N(C)C` (relative stereo), the values for the IC50 in [2] and in [1] were 0.042 nM and 0.0351 nM, respectively. In addition, the microsomal CLint at 1 µM in data set [3] was 365 µL/min/mg. The remaining at 1 h, 1 µM came to 71.6% in data set [4] and 101% in data set [8]. Also, the Papp B→A at 2 h, 10 µM in [5] is 12.5 ×10⁻⁶ cm/s. Also, the hepatocyte CLint at 1 µM in data set [6] stood at 56.7 µL/min/1e6 cells. For the same molecule, in data set [7], the Papp A→B at 2 h, 10 µM came to 0.5 ×10⁻⁶ cm/s. Moreover, the fraction unbound at 5 h, 5 µM in data set [9] is 0.0032.
With `O=C(O[C@@H](Cc1c(Cl)c[n+]([O-])cc1Cl)c1ccc(OC(F)F)c(OCC2CC2)c1)[C@@H]1CCCN1S(=O)(=O)c1ccccc1` (relative stereo), the IC50 in data set [2] worked out at 0.4 nM; in data set [1], 0.109 nM.
Consider `COc1ccc(S(=O)(=O)N2CCC[C@H]2C(=O)O[C@@H](Cc2c(Cl)c[n+]([O-])cc2Cl)c2ccc(OC(F)F)c(OCC3CC3)c2)cc1OC` (relative stereo), for which the IC50 in data set [2] was found to be 0.36 nM; in data set [1], 0.0324 nM.
Take `O=C(O[C@@H](Cc1c(Cl)c[n+]([O-])cc1Cl)c1ccc(OC(F)F)c(OCC2CC2)c1)[C@@H]1CCCCN1S(=O)(=O)c1ccccc1` (relative stereo): the IC50 in data set [2] came to 0.203 nM; in data set [1] it was 0.094 nM.
For the molecule `COc1ccc(S(=O)(=O)N2CCS[C@H]2C(=O)O[C@@H](Cc2c(Cl)c[n+]([O-])cc2Cl)c2ccc(OC(F)F)c(OCC3CC3)c2)cc1OC` (relative stereo), the IC50 in [2] amounted to 0.057 nM; in data set [1], 0.041 nM. In addition, in data set [3], the microsomal CLint at 1 µM worked out at 200 µL/min/mg. Further, the remaining at 1 h, 1 µM was found to be 50.7% in [4] and 101% in data set [8]. Further, in data set [5], the Papp B→A at 2 h, 10 µM turned out to be 0.82 ×10⁻⁶ cm/s. For the same molecule, the hepatocyte CLint at 1 µM in data set [6] was 53.8 µL/min/1e6 cells. For the same molecule, the apparent permeability from apical to basolateral (Papp A→B) at 2 h, 10 µM in data set [7] came to 0.25 ×10⁻⁶ cm/s. Further, in [9], the fraction unbound at 5 h, 5 µM was 0.004.
Turning to `CS(=O)(=O)N1CCC[C@H]1C(=O)O[C@@H](Cc1c(Cl)c[n+]([O-])cc1Cl)c1ccc(OC(F)F)c(OCC2CC2)c1` (relative stereo), the IC50 in [2] is 4.2 nM; in data set [1], 0.504 nM.
Take `CN(C)C(=O)c1cccc(S(=O)(=O)N2CCS[C@H]2C(=O)O[C@@H](Cc2c(Cl)c[n+]([O-])cc2Cl)c2ccc(OC(F)F)c(OC3CCCC3)c2)c1` (relative stereo): the IC50 in data set [2] worked out at 0.04 nM; in data set [1], 0.021 nM.
In the case of `Cc1cc(S(=O)(=O)N2CCS[C@H]2C(=O)O[C@@H](Cc2c(Cl)c[n+]([O-])cc2Cl)c2ccc(OC(F)F)c(OCC3CC3)c2)c(C)s1` (relative stereo), the half-maximal inhibitory concentration (IC50) in data set [2] is 0.17 nM; in data set [1], 0.176 nM.
On the same counts, the results for `COCCC(=O)N1CCS[C@H]1C(=O)O[C@@H](Cc1c(Cl)c[n+]([O-])cc1Cl)c1ccc(OC(F)F)c(OCC2CC2)c1` (relative stereo) are 0.86 nM and 0.028 nM.
As to `CN(C)C(=O)c1cccc(S(=O)(=O)N2CCC[C@@H]2C(=O)O[C@@H](Cc2c(Cl)c[n+]([O-])cc2Cl)c2ccc(OC(F)F)c(OCC3CC3)c2)c1` (relative stereo), the IC50 in data set [2] amounted to 0.38 nM; in data set [1] it was 0.0533 nM.
Regarding `COc1cc([C@H](Cc2c(Cl)c[n+]([O-])cc2Cl)OC(=O)[C@@H]2SCCN2S(=O)(=O)c2cccc(C(=O)N(C)C)c2)ccc1OC(F)F` (relative stereo), the figures for the IC50 in data set [2] and in data set [1] were 0.032 nM and 0.014 nM, respectively.
On to `O=C(O[C@@H](Cc1c(Cl)c[n+]([O-])cc1Cl)c1ccc(OC(F)F)c(OCC2CC2)c1)[C@@H]1SCCN1S(=O)(=O)c1ccccc1` (relative stereo), for which the results for the IC50 in [2] and in [1] were 0.26 nM and 0.176 nM, respectively.
As for `COCCS(=O)(=O)N1CCC[C@H]1C(=O)O[C@@H](Cc1c(Cl)c[n+]([O-])cc1Cl)c1ccc(OC(F)F)c(OCC2CC2)c1` (relative stereo), the IC50 in [2] turned out to be 0.31 nM; in data set [1] it was 0.0442 nM.
In the same order, the values of `CN(C)C(=O)c1cccc(S(=O)(=O)N2CCC[C@@H](C(=O)O[C@@H](Cc3c(Cl)c[n+]([O-])cc3Cl)c3ccc(OC(F)F)c(OCC4CC4)c3)C2)c1` (relative stereo) are 0.12 nM and 0.031 nM.
